Bioassay records as filed in PubChem BioAssay.
MrgX1 agonist: activates human MrgX1 receptor signaling. Q96LB2. MrgX1-HEK293 cells, Fluo-4 calcium fluorescence, agonist mode; stronger effect = higher value. B-score at 10 µM. 310,000 tested, 0.44% active;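 active = calcium response B-score plate-corrected fluorescence ratio at least 3 library SD, with starting fluorescence B-score inside 5 SD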
Target sequence (Q96LB2 whole entry, looked up): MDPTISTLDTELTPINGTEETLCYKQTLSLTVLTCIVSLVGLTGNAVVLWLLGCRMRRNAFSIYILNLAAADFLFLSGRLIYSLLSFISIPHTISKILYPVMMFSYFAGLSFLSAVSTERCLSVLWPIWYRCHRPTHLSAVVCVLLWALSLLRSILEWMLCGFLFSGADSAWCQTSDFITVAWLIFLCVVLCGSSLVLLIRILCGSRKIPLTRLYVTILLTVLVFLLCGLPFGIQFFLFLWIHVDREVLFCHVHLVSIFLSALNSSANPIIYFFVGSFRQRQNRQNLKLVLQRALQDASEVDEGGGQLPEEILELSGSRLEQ
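Assay system: MrgX1-expressing HEK293 cells / Amount: fifteen thousand cells per well / Doses: test compound in the initial addition of three / Timing: cells plated overnight, dye loaded 0.5 h 37 °C, 0.5 h room temperature / Technique: kinetic calcium dye fluorescence, Fluo-4 NW / Control set: positive and negative controls per plate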
MrgX1 antag: antagonists of human MrgX1 receptor. Q96LB2. MRGX1-HEK293 calcium flux, Fluo-4, BAM8-22 antagonism; stronger effect = lower value. B-score at 10 µM. 310,000 tested, 1.3% active. AID 588676;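 active = calcium-response B-score plate-corrected more than 3 library SD below zero, starting fluorescence within 5 deviations, no agonist response on first addition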;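 also: peak minus trough fluorescence over baseline after final BAM8-22 challenge near maximal dose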
MrgX1 allo act: allosterically activates human MrgX1 receptor signaling. Q96LB2. MrgX1-HEK293, Fluo-4 calcium flux, FDSS; stronger effect = higher value. B-score at 10 µM. 310,000 tested, 0.63% active;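 active = plate-corrected calcium response at least 3 library SD above typical, normal starting fluorescence, not activating the receptor alone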;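 also: compound read alongside a low EC10 to EC30 dose of BAM8-22 agonist; peak minus trough fluorescence over baseline measured at the second addition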
RGS4 block: human RGS4 inhibition; P49798; HEK293 M3R/RGS4 inducible, Fluo-4 calcium flux; stronger effect = higher value; triggered by carbachol at its EC20; B-score at 10 µM; 310,000 tested, 0.45% active; AID 463165;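 active = B-score, a plate-corrected calcium signal, over three deviations above library mean, with baseline fluorescence within five deviations of library mean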;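 also: RGS4 expression induced by doxycycline in cells with stable M3 receptor; B-score is computed from the integrated fluorescence ratio over baseline after carbachol; higher B-score means a larger calcium signal and so more RGS4 inhibition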
Target sequence (P49798 whole entry, looked up): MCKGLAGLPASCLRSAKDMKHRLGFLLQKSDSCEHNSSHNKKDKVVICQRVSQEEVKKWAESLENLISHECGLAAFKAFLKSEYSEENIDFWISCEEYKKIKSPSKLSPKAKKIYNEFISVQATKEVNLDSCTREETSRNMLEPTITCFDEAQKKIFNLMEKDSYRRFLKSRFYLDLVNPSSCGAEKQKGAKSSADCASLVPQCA
RGS4 pot: RGS4 potentiation or activation; HEK293 M3R/inducible RGS4, carbachol calcium flux Fluo4; stronger effect = lower value; B-score at 10 µM; 310,000 tested, 0.92% active; AID 463111;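 active = B-score of the integrated calcium signal more than 4 SD below the library mean, with starting fluorescence not abnormally high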;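 also: negative B-score means reduced calcium response which marks RGS4 activation or potentiation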
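Detection: kinetic calcium fluorescence imaging with Fluo4-AM dye, 2 µM / Material: HEK293 cells with stable M3R and inducible RGS4 / Schedule: recording 10 s baseline at 1 Hz, 100 s post-agonist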
MrgX1 ag reconf: reconfirmed activator of human MrgX1 receptor signaling; shares compounds with MrgX1 agonist; MrgX1-HEK293, Fluo-4 calcium fluorescence, FDSS; AID 602412; activation, % at 10 µM; 600 tested, 78% active;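 active = calcium signal rise, corrected for plate position, at least 3 library SD high, with starting brightness within 5 such deviations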
MrgX1 allo conf: reconfirmed allosteric activator of human MrgX1 receptor. shares compounds with MrgX1 allo act. AID 602413. activation (ratio percentage), % at 10 µM. MrgX1-HEK293, Fluo-4 calcium fluorescence, FDSS. 1,200 tested, 13% active;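 active = ratio at least 3 SD above the weak peptide control, stable starting fluorescence, no direct agonism earlier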;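 also: compound followed by low BAM8-22 agonist challenge near EC20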
HEK293 Ca flux: MrgX1 antagonist counter-screen hit in parental HEK293 cells. shares compounds with MrgX1 antag. Fluo-4 calcium fluorescence, FDSS. fluorescence ratio F(max-min)/F0 at 10 µM. 4,000 tested, 2% active. AID 624111;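 active = duplicate-averaged calcium fluorescence ratio at least three times the standard deviation of buffer wells, a nonspecific response in parental cells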
HEK293 Ca counter: counter-screen for MrgX1 allosteric activators: effect in parental HEK293 cells | shares compounds with MrgX1 antag | parental HEK293 calcium flux, Fluo-4 fluorescence ratio; stronger effect = higher value | fluorescence ratio F(max-min)/F0 at 10 µM | 4,000 tested, 0.4% active | AID 624114;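 active = calcium fluorescence ratio, averaged over duplicates, at least 3 SD of the buffer-well ratio, meaning a nonspecific response in receptor-free cells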;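 also: untransfected parental HEK293 lacking MrgX1 used as counterscreen for MrgX1 allosteric activators; fluorescence change taken during the second addition on a kinetic imager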
HEK293 Ca cntr2: counter-screen for MrgX1 activators: effect in parental HEK293 cells. fluorescence ratio F(max-min)/F0 at 10 µM. Fluo-4 calcium fluorescence (FDSS); stronger effect = higher value. shares compounds with MrgX1 antag. 4,000 tested, 8.7% active. AID 624115;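 active = calcium fluorescence ratio at least three times the spread of buffer wells, meaning a non-specific response in parental cells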
Numbers without * were called inactive. A selection: hits, their analogues and other compounds. The true share with any hit is near 3.5%.

`CC(C)(C)c1ccc(S(=O)(=O)/N=C2\C=C(NS(=O)(=O)c3ccccc3)C(=O)c3ccccc32)cc1` gave MrgX1 agonist 27*, MrgX1 antag inactive, MrgX1 allo act inactive, RGS4 block inactive, RGS4 pot inactive, MrgX1 ag reconf 80%*, HEK293 Ca flux inactive, HEK293 Ca counter inactive and HEK293 Ca cntr2 57*.
For COC(=O)c1ccc(Cl)cc1N(Cc1c(F)cccc1Cl)S(C)(=O)=O the results were MrgX1 agonist 71*, MrgX1 antag inactive, MrgX1 allo act inactive, RGS4 block inactive, RGS4 pot inactive, MrgX1 ag reconf 290%*, HEK293 Ca flux inactive, HEK293 Ca counter inactive and HEK293 Ca cntr2 61*.
Screening O=C(CNCC1(N2CCOCC2)CCCCC1)Nc1ccc(Cl)cc1 returned MrgX1 agonist 74*, MrgX1 antag inactive, MrgX1 allo act inactive, RGS4 block inactive, RGS4 pot inactive, MrgX1 ag reconf inactive, HEK293 Ca flux inactive, HEK293 Ca counter inactive and HEK293 Ca cntr2 inactive.
For CN(Cc1cccs1)C(=O)/C=C/c1ccccc1[N+](=O)[O-] the results were MrgX1 agonist inactive, MrgX1 antag inactive, MrgX1 allo act inactive, RGS4 block inactive and RGS4 pot inactive.
For COc1cccc(OC)c1NC(=O)Cn1nc(C)c2ccccc2c1=O the results were MrgX1 agonist inactive, MrgX1 antag inactive, MrgX1 allo act inactive, RGS4 block inactive and RGS4 pot inactive.
For Cn1c2ccccc2c2nnc(SCC(=O)NC3CCCC3)nc21 the results were MrgX1 agonist inactive, MrgX1 antag inactive, MrgX1 allo act inactive, RGS4 block inactive and RGS4 pot inactive.
Screening CSc1nnc(C)c(/C=C/Nc2ccc(F)cc2F)n1 returned MrgX1 agonist inactive, MrgX1 antag inactive, MrgX1 allo act inactive, RGS4 block inactive and RGS4 pot inactive.
Screening CN(C)CCCN(C(=O)c1ccc(S(=O)(=O)N(C)C)cc1)c1nc2cc3c(cc2s1)OCO3 returned MrgX1 agonist inactive, MrgX1 antag inactive, MrgX1 allo act inactive, RGS4 block inactive and RGS4 pot inactive.
`Cc1cc(NC2CCCC2)n2nc(C)c(-c3ccccc3)c2n1` gave MrgX1 agonist inactive, MrgX1 antag inactive, MrgX1 allo act 6.8*, RGS4 block inactive, RGS4 pot inactive, MrgX1 allo conf inactive, HEK293 Ca flux inactive, HEK293 Ca counter inactive and HEK293 Ca cntr2 inactive.
Screening COc1ccc(-c2cc(C(=O)N(C)Cc3cccc(OC)c3OC)c3ccccc3n2)cc1OC returned MrgX1 agonist inactive, MrgX1 antag inactive, MrgX1 allo act inactive, RGS4 block inactive and RGS4 pot inactive.
For O=C(Nc1ccc(Cl)cc1Cl)c1ccc2c(=O)n3c(nc2c1)CCC3 the results were MrgX1 agonist 85*, MrgX1 antag inactive, MrgX1 allo act inactive, RGS4 block inactive, RGS4 pot inactive, MrgX1 ag reconf 462%*, HEK293 Ca flux inactive, HEK293 Ca counter inactive and HEK293 Ca cntr2 107*.
CC1=C([N+](=O)[O-])C(c2ccc(Cl)cc2)NC(=O)N1C (configuration not stated) was read as MrgX1 agonist inactive, MrgX1 antag inactive, MrgX1 allo act inactive, RGS4 block inactive and RGS4 pot inactive.
For COc1ccc(C(=O)NC(=S)NNC(=O)c2ccc(C)cc2)cc1 the results were MrgX1 agonist 149*, MrgX1 antag inactive, MrgX1 allo act inactive, RGS4 block inactive, RGS4 pot -7.3*, MrgX1 ag reconf 659%*, HEK293 Ca flux inactive, HEK293 Ca counter inactive and HEK293 Ca cntr2 133*.
`COc1cc(C(=O)NNC(=O)c2ccc(NC(=O)C(C)(C)C)cc2)cc(OC)c1OC` gave MrgX1 agonist inactive, MrgX1 antag inactive, MrgX1 allo act inactive, RGS4 block inactive and RGS4 pot inactive.
Cc1ccc(CNC(=O)CN2C(=O)COc3ccc(S(=O)(=O)N4CCCCC4)cc32)o1 was read as MrgX1 agonist inactive, MrgX1 antag inactive, MrgX1 allo act inactive, RGS4 block inactive and RGS4 pot inactive.
For CN1CCN(C(=O)CSc2nc(-c3ccncc3)ccc2C#N)CC1 the results were MrgX1 agonist 35*, MrgX1 antag inactive, MrgX1 allo act inactive, RGS4 block inactive, RGS4 pot inactive, MrgX1 ag reconf 158%*, HEK293 Ca flux inactive, HEK293 Ca counter inactive and HEK293 Ca cntr2 inactive.
For Cc1occc1-c1n[nH]c(=S)n1C the results were MrgX1 agonist inactive, MrgX1 antag inactive, MrgX1 allo act inactive, RGS4 block inactive and RGS4 pot inactive.
Screening O=C(CCc1ccccc1)NNC(=S)NC(=O)c1ccc(Cl)cc1 returned MrgX1 agonist 141*, MrgX1 antag inactive, MrgX1 allo act inactive, RGS4 block inactive, RGS4 pot inactive, MrgX1 ag reconf 696%*, HEK293 Ca flux inactive, HEK293 Ca counter inactive and HEK293 Ca cntr2 126*.
For Cc1cccc(C)c1NC(=O)CN(C)C(=O)c1ccccc1OCc1ccc(F)cc1 the results were MrgX1 agonist inactive, MrgX1 antag inactive, MrgX1 allo act inactive, RGS4 block inactive and RGS4 pot inactive.
CCOc1ccc(N(CC(=O)NC2CC2)S(=O)(=O)c2ccc(C)cc2)cc1 was read as MrgX1 agonist inactive, MrgX1 antag inactive, MrgX1 allo act inactive, RGS4 block inactive and RGS4 pot inactive.
CN(C)CCOC1c2ccccc2CCc2ccc3ccccc3c21 (configuration not stated) was read as MrgX1 agonist 57*, MrgX1 antag inactive, MrgX1 allo act inactive, RGS4 block inactive, RGS4 pot inactive, MrgX1 ag reconf 142%*, HEK293 Ca flux inactive, HEK293 Ca counter inactive and HEK293 Ca cntr2 inactive.
`O=S(=O)(NCC1CCCO1)c1ccc(S(=O)(=O)N(Cc2ccccc2F)C2CCCCC2)cc1` (configuration not stated) gave MrgX1 agonist inactive, MrgX1 antag inactive, MrgX1 allo act inactive, RGS4 block inactive and RGS4 pot inactive.
